The record followed here is ChEMBL document CHEMBL3286150, “Discovery of PF-5190457, a Potent, Selective, and Orally Bioavailable Ghrelin Receptor Inverse Agonist Clinical Candidate” (ACS Med Chem Lett, 2014).

Calls of active or inactive are those of the source. The calls are words filed in the database; no cut-off is given here.

The target of data set [1] is T1, Growth hormone secretagogue receptor type 1 (Homo sapiens, UniProt Q92847). The data set is described as follows: Inverse agonist activity at human ghrelin receptor expressed in HEK293 cells assessed as inhibition of ghrelin-induced europium-labeled GTP-gamma-S binding by DELFIA. The data set is classed as cell-based. The procedure, abridged:
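GTP-γ-S functional assay run in agonist/antagonist/inverse-agonist mode. Minimum percent effect is reported, with negative values denoting inverse agonism. Values are geometric means ± standard error of ≥3 measurements unless noted.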
A general note: GTPγS is a poorly hydrolysed GTP analogue; its binding reports G protein activation.

The target of data set [2] is T2, Muscarinic acetylcholine receptor M2 (Homo sapiens) (UniProt P08172).
T2 sequence (whole entry): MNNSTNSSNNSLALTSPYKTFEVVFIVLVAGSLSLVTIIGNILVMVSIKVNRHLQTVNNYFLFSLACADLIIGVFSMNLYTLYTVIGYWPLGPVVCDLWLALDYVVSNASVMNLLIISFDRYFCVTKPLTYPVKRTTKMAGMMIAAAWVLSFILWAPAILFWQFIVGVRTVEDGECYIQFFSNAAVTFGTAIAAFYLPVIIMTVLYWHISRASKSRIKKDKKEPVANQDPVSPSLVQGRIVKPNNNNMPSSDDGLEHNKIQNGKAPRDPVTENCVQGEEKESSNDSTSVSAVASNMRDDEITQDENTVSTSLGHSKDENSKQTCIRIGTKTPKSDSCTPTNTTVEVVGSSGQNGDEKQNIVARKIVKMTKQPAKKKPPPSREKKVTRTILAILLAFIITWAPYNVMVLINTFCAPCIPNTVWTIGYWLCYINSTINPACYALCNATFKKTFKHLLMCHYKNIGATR
The data set can be described thus: Antagonist activity at muscarinic M2 receptor (unknown origin) expressed in CHO-K1 CHRM2 beta-arrestin cells assessed as inhibition of oxotremorine S-induced effect after 90 mins. The data set is classed as cell-based. The procedure, abridged:
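Antagonist mode in a β-arrestin PathHunter format. Kb was determined in the presence of an EC80 concentration of the agonist oxotremorine.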

In data set [3] the test system is MDCK. The data set is described as follows: Efflux ratio of permeability from basolateral to apical over apical to basolateral side in MDCK cells expressing human MDR1. The settings on record: dog.
Data set [4] in a line: Apparent intrinsic clearance in human liver microsomes. The data set is classed as ADME. The settings on record: read-out: CLH. An outline of the steps:
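Apparent intrinsic clearance in human liver microsomes, expressed as mL/min/kg. Values are uncorrected for fraction unbound.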

Data set [5] can be described thus: Apparent permeability of the compound in MDCK2 cells. The settings on record: dog, mdck. It counts as ADME, cell-based, Canis lupus familiaris, MDCK-II. The procedure, abridged: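 Passive permeability (Papp, 10–6 cm/s) measured in low-efflux MDCKII cells.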
Data set [6] is filed under the species Homo sapiens. The data set is described as follows: Selectivity ratio of pKb for muscarinic M2 receptor (unknown origin) expressed in CHO-K1 CHRM2 beta-arrestin cells to Ki for human ghrelin receptor expressed. It counts as cell-based. An outline of the steps: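 Ratio of the M2 Kb (β-arrestin PathHunter antagonist format, EC80 oxotremorine) over the human ghrelin receptor functional Ki (GTP-γ-S assay).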

In data set [7] the target is T1, Growth hormone secretagogue receptor type 1. The data set is described as follows: Displacement of [125I]ghrelin from human ghrelin receptor expressed in HEK293 cells after 8 hrs by scintillation proximity assay. The data set is classed as cell-based. An outline of the steps: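 Human ghrelin receptor binding measured by scintillation proximity assay. Values are geometric means of at least 3 measurements, unless noted otherwise.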
On the technique in general: Loss of bound radioactivity is the signal in a displacement assay; it reports binding, not function.

Data set [8] can be described thus: Oral absorption in portal vein cannulated rat at 10 mg/kg, po. The data set is classed as ADME, organism-based. Further details: dose 10 mg/kg, route oral. The settings on record: in vivo.
For data set [9], the target named is Voltage-gated inwardly rectifying potassium channel KCNH2 (Homo sapiens, UniProt Q12809). The data set can be described thus: Inhibition of human ERG.
Chain of Voltage-gated inwardly rectifying potassium channel KCNH2 (Q12809 whole entry): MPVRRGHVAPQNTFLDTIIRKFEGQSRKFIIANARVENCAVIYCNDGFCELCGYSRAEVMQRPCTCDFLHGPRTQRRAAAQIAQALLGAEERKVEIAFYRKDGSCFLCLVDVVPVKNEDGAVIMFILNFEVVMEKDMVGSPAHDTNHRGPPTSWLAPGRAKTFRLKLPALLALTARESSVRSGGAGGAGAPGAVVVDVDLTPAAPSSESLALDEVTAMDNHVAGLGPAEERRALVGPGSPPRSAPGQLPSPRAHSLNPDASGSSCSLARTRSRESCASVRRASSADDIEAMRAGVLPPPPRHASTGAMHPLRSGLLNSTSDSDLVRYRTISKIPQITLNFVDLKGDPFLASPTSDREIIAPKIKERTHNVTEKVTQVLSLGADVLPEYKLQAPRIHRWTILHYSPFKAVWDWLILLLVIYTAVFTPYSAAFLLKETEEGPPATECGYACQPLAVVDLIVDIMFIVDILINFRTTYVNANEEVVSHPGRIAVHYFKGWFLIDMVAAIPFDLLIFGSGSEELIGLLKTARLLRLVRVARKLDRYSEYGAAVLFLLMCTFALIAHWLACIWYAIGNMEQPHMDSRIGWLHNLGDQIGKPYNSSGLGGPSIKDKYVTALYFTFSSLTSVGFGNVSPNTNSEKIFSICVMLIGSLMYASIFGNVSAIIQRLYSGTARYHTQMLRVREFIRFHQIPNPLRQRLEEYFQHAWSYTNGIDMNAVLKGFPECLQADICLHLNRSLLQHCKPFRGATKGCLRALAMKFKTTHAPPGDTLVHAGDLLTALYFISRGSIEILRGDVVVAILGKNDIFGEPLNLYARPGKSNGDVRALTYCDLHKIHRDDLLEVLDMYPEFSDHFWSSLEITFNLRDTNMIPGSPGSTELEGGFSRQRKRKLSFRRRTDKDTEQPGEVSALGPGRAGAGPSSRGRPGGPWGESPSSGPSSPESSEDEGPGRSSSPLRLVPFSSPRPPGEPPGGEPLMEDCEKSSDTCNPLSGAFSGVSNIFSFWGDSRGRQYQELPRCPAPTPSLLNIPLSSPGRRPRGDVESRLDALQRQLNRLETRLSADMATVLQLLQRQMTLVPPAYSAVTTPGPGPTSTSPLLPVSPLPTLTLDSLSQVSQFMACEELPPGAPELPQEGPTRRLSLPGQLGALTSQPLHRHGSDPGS
Data set [10] has as its target T3, 5-hydroxytryptamine receptor 2B (Homo sapiens, UniProt P41595). The data set is described as follows: Agonist activity at 5HT2B receptor (unknown origin).
In data set [11] the target is T3, 5-hydroxytryptamine receptor 2B. The data set can be described thus: Antagonist activity at 5HT2B receptor (unknown origin).
For data set [12] the target is unchanged. The data set is described as follows: Inhibition of 5HT2B receptor (unknown origin).
Data set [13] addresses Histamine H1 receptor (Homo sapiens) (UniProt P35367). The data set can be described thus: Activity at histamine H1 receptor (unknown origin) at 10 uM.
The target in data set [14] is D(3) dopamine receptor (Homo sapiens) (UniProt P35462). The data set can be described thus: Activity at dopamine D3 receptor (unknown origin) at 10 uM.
Chain of D(3) dopamine receptor (Homo sapiens) (P35462 whole entry): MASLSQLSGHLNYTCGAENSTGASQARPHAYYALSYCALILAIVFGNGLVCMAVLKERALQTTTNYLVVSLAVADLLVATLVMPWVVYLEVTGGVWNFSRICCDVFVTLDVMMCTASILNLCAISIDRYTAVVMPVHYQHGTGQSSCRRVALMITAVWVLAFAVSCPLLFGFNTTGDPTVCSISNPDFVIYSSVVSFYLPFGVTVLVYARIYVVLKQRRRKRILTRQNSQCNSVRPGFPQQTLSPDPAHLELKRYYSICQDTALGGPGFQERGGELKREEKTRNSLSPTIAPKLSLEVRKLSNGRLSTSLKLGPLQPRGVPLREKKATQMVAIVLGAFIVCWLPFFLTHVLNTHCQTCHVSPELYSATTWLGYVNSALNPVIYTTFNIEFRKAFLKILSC
Data set [15] deals with T4, D(4) dopamine receptor (Homo sapiens) (UniProt P21917).
T4 sequence (whole entry): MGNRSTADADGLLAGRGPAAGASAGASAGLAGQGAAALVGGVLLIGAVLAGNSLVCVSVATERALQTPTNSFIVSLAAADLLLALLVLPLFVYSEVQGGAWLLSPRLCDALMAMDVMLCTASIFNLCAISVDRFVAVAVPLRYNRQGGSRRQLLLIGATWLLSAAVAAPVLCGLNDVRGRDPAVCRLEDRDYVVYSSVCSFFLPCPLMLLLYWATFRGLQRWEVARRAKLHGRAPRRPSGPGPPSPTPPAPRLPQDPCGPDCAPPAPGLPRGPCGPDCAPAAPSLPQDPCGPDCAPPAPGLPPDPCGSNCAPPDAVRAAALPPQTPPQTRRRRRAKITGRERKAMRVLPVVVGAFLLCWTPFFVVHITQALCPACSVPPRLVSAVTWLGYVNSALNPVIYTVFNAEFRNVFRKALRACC
The data set is described as follows: Activity at dopamine D4 receptor (unknown origin) at 10 uM.

The target of data set [16] is D(2) dopamine receptor (Homo sapiens) (UniProt P14416). The data set can be described thus: Activity at dopamine D2S receptor (unknown origin) at 10 uM.
Chain of D(2) dopamine receptor (Homo sapiens) (P14416 whole entry): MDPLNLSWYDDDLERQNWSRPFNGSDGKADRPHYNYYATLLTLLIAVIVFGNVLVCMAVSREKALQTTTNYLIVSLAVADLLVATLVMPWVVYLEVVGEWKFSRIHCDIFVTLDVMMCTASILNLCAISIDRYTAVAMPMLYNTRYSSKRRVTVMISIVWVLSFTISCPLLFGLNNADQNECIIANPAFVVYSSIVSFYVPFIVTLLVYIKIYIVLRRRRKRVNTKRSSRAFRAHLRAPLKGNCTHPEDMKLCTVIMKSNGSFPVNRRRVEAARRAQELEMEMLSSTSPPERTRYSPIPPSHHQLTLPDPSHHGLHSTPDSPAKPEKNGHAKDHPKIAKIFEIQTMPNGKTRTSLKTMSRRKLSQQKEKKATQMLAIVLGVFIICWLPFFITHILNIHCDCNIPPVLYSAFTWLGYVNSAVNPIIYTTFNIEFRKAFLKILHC
Data set [17] concerns the target T5, Alpha-2A adrenergic receptor (Homo sapiens) (UniProt P08913).
T5 sequence (whole entry): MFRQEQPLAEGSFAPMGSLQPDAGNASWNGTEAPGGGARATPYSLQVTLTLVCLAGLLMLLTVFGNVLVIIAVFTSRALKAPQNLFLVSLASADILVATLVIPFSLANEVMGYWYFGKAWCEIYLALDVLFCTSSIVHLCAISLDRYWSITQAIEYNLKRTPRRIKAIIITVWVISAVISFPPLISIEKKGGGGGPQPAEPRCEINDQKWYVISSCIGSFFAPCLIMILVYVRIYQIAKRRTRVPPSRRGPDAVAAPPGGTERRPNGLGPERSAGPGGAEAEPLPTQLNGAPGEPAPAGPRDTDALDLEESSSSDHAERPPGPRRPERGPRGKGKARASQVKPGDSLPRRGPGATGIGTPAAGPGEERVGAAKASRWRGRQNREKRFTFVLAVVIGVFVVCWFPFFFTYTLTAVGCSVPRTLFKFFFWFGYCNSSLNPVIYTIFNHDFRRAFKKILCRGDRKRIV
The data set can be described thus: Activity at adrenergic alpha2A receptor (unknown origin) at 10 uM.

Data set [18] addresses T6, Alpha-2C adrenergic receptor (Homo sapiens) (UniProt P18825).
T6 sequence (whole entry): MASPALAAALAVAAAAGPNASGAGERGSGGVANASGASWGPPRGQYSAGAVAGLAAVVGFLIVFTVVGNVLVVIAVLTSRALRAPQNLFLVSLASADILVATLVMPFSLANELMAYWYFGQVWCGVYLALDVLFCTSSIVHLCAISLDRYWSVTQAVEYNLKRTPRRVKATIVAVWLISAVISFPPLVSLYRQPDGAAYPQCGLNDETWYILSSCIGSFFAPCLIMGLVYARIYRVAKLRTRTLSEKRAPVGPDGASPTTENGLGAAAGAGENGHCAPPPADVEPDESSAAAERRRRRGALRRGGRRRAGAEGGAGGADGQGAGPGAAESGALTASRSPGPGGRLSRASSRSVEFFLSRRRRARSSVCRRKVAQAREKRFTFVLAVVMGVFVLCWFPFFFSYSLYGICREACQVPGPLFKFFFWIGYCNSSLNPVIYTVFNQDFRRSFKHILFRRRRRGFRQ
The data set is described as follows: Activity at adrenergic alpha2C receptor (unknown origin) at 10 uM.

T1 sequence (Q92847 whole entry): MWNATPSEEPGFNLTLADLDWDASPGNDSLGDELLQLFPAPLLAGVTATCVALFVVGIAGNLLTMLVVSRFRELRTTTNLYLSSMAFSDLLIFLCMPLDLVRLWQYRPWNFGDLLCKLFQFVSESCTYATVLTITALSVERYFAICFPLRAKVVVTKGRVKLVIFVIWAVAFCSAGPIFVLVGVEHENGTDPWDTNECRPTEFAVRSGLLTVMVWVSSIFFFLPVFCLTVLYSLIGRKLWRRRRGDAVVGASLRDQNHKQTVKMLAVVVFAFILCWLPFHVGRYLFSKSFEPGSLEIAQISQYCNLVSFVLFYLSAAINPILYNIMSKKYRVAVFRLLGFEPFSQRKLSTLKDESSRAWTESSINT
T3 sequence (P41595 whole entry): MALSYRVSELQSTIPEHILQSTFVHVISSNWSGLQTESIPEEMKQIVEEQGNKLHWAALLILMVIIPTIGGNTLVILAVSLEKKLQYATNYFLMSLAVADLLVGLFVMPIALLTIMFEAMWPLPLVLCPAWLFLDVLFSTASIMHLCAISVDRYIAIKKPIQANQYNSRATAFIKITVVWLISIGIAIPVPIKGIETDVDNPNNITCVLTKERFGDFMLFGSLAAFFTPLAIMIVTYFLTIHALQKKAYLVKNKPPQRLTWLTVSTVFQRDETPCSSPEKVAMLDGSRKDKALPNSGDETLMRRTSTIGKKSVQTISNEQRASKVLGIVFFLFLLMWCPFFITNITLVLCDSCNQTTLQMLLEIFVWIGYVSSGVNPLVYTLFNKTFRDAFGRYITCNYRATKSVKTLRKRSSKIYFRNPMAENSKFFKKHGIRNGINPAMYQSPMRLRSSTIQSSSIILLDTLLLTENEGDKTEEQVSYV
Chain of Histamine H1 receptor (Homo sapiens) (P35367 whole entry): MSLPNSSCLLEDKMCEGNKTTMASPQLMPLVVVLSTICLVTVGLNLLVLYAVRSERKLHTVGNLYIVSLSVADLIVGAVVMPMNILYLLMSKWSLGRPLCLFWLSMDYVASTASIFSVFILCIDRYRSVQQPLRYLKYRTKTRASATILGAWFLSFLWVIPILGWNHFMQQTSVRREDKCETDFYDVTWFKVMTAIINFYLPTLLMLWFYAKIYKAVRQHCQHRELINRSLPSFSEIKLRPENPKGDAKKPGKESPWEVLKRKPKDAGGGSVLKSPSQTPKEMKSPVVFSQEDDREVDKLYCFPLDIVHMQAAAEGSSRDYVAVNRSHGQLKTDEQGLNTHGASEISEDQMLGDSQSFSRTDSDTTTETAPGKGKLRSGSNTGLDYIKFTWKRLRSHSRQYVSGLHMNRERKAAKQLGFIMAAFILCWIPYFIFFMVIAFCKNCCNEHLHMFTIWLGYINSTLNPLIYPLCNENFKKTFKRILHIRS

For the molecule `COc1ccc(CC(=O)N2CCC3(CC2)CN([C@@H]2CCc4cc(-c5ncc(C)cn5)ccc42)C3)nc1`, in data set [1], the Ki (usually the equilibrium dissociation constant of an inhibitor or competing ligand from its target) was 85.1 nM. Also, the negative-log Kb (pKb) – broadly, the Kb on a negative log10 scale, so that one unit is a factor of ten – in data set [2] was determined as 5.86.

With `Cc1cn2cc(CC(=O)N3CCC4(CC3)CN([C@@H]3CCc5cc(-c6ncccn6)ccc53)C4)nc2s1`, the Ki was 6.61 nM in [1] and 4.57 nM in [7]. For the same molecule, the results for the Ratio in data set [3] and in [6] were 5.4 and 47, respectively. Further, the pKb in data set [2] amounted to 6.41. Moreover, in [4], the CLint scaled was 18 mL/min/kg. The Papp (in general, a coefficient for how fast a substance crosses the barrier) in data set [5] turned out to be 11 ×10⁻⁶ cm/s.

Take `Cc1cc(-c2ccc3c(c2)CC[C@H]3N2CC3(CCN(C(=O)Cc4cn5cc(C)sc5n4)CC3)C2)ncn1` [PF-5190457]: the Ki in data set [1] and in [7] was 6.61 nM throughout. The Ratio in [3] was 7.2; in data set [6], 266. In addition, in data set [2], the negative-log Kb (pKb) is 5.71. Besides, the CLint scaled in [4] is 21 mL/min/kg. Besides, the Papp in [5] was 5 ×10⁻⁶ cm/s. The Fa in data set [8] was found to be 100%. For the same molecule, the half-maximal inhibitory concentration (IC50) (in general, the concentration that gives 50% inhibition) in [9] turned out to be 6900 nM; in data set [12] it was 3700 nM. In addition, in data set [10], the outcome was inactive. The inhibition entry in data set [11] was “inactive”.

As to `COc1ccc(CC(=O)N2CCC3(CC2)CN([C@@H]2CCc4cc(-c5ccncn5)ccc42)C3)nc1`, the Ratio in data set [3] was determined as 5.4. Further, in [2], the pKb worked out at 6.08. Further, the CLint scaled in data set [4] worked out at 82 mL/min/kg. In addition, the Papp in [5] was found to be 15 ×10⁻⁶ cm/s.

As for `COc1ccc(CC(=O)N2CCC3(CC2)CN([C@@H]2CCc4cc(-c5ncccn5)ccc42)C3)nc1`, in data set [1], the Ki is 25.1 nM. Moreover, the pKb in data set [2] is 6.18.

For `COc1ccc(CC(=O)N2CCC3(CC2)CN([C@@H]2CCc4cc(-c5ncccn5)ccc42)C3)cc1`, the result in [13], in data set [14], in data set [15], in data set [16], in [17] and in data set [18] was Active. Also, the pKb in [2] was 5.94.

Regarding `Cc1cn2cc(CC(=O)N3CCC4(CC3)CN([C@@H]3CCc5cc(-c6ccc(C(N)=O)nc6)ccc53)C4)nc2s1`, in data set [3], the Ratio was above 18.2. Besides, in data set [2], the pKb came out at 6.48.

As to `COc1ccc(CC(=O)N2CCC3(CC2)CN([C@@H]2CCc4cc(-c5cc(C)ncn5)ccc42)C3)nc1`, the pKb in data set [2] was found to be 5.66.

Consider `COc1ccc(CC(=O)N2CCC3(CC2)CN([C@@H]2CCc4cc(-c5nccc(C)n5)ccc42)C3)nc1`, for which the inhibition constant (Ki) in data set [1] is 50.1 nM. In addition, the Ratio came to 3.7 in data set [3] and 20 in data set [6]. Also, in data set [2], the pKb came out at 6.09. In addition, the CLint scaled in data set [4] is 17 mL/min/kg. Besides, the apparent permeability (Papp) in data set [5] stood at 10 ×10⁻⁶ cm/s.
